# Results published in article PMC9115729 (Bioorganic & medicinal chemistry, 2020).
# Experiments:
# [1] = molecular target: T1, human kidney-type glutaminase (hKGA124-669) (Homo sapiens, UniProt O94925); test: in vitro GLS assay with L-[3H]-glutamine as substrate; type: biochemical; conditions: for GLS inhibitory potency in words: comparison with compounds 8 and 3a
# T1 sequence (O94925 124-669): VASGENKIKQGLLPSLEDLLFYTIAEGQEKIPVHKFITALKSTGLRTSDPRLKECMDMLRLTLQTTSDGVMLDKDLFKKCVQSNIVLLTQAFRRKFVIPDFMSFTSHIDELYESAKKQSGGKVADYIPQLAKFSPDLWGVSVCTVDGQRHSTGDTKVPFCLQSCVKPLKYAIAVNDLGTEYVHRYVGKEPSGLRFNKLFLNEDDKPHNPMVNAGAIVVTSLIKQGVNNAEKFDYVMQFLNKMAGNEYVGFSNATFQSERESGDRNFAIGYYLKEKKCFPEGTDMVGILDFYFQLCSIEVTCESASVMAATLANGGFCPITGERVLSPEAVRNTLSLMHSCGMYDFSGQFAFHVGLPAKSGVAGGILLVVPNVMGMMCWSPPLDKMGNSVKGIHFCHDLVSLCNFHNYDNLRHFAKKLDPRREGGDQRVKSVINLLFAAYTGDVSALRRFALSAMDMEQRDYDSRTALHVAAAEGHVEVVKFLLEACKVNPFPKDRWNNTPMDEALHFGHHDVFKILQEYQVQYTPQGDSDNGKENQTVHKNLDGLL
# [2] = test system: GLS; conditions: read-out: GLS inhibition IC50; literature value; cited from earlier work
# [3] = type: physicochemical; conditions: final concentrations of 1-10 μM
# [4] = Aqueous solubility by the shake flask method; type: physicochemical; conditions: PBS buffer, 37 °C, pH 7.4, aqueous buffer, thermodynamic from solid
# In short: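 Test compound added to PBS (pH 7.4) at 5 mg/mL and shaken at 1000 rpm for 24 h at 37 °C to reach saturation. The solution was then passed through a 0.45 μm PTFE filter and the filtrate diluted. Concentration was quantified by UHPLC–Orbitrap MS on a C18 column (35 °C) with a 0.1% formic acid water/acetonitrile gradient, against a 5-10000 nM calibration curve.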
GLS inhibitory potency in words [1],Compound,other results
substantially weaker potency,"Nc1nnc(CCSc2ccc(NC(=O)Cc3ccccc3)nn2)s1 [Compound 18, N-(6-(2-(5-Amino-1,3,4-thiadiazol-2-yl)ethylthio)pyridazin-3-yl)-2-phenylacetamide]",–
comparable,"Nc1nnc(SCCc2ccc(NC(=O)Cc3ccccc3)nn2)s1 [Compound 24, N-(6-(2-(5-Amino-1,3,4-thiadiazol-2-ylthio)ethyl)pyridazin-3-yl)-2-phenylacetamide]",–
comparable,"O=C(Cc1ccccc1)Nc1ccc(CCSc2nnc(NC(=O)Cc3ccccc3)s2)nn1 [Compound 25, 2-Phenyl-N-(6-(2-(5-(2-phenylacetamido)-1,3,4-thiadiazol-2-ylthio)ethyl)pyridazin-3-yl)acetamide]",solubility at 24 h [4]: < 1 µM

# Second part, the compound before the results:
Compound,GLS inhibitory potency in words [1],other results
"O=C(Cc1ccccc1)Nc1nnc(CSCc2nnc(NC(=O)Cc3ccccc3)s2)s1 [Compound 2b, N,N’-(5,5’-Thiobis(methylene)bis(1,3,4-thiadiazole-5,2-diyl))bis(2-phenylacetamide), reference compound]",negligible activity,GLS inhibitory activity ([1]; at concentrations up to 100 μM): no inhibitory activity; IC50 [2]: > 20 µM
"O=C(Cc1ccccc1)Nc1nnc(CCSc2nnc(NC(=O)Cc3ccccc3)s2)s1 [Compound 3a, 2-Phenyl-N-(5-(2-(5-(2-phenylacetamido)-1,3,4-thiadiazol-2-yl)ethylthio)-1,3,4-thiadiazol-2-yl)acetamide]",–,behaviour on addition of stock solution to cell culture media [3]: precipitation
"O=C(Cc1ccccc1)Nc1ccc(SCCc2nnc(NC(=O)Cc3ccccc3)s2)nn1 [Compound 19, 2-Phenyl-N-(6-(2-(5-(2-phenylacetamido)-1,3,4-thiadiazol-2-yl)ethylthio)pyridazin-3-yl)acetamide]",substantially weaker potency,–
